One test has as its system HCT-8. Put plainly: Cytotoxicity against human HCT8 cells by MTT assay. Type of test: functional, cell-based. In a few lines:
(§1)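 MTT assay on five human tumour lines: HT-29 colon carcinoma, HCT-8 ileocecal adenocarcinoma, Bel-7402 hepatoma, A549 non-small cell lung carcinoma and MCF-7 breast carcinoma.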

The subject of the next test is MCF7. Put plainly: Cytotoxicity against human MCF7 cells by MTT assay. It counts as functional, cell-based. In a few lines: as §1
For orientation: Tetrazolium assays rely on reduction of a dye to a coloured formazan, in cell work by metabolically active cells.

Test [1] concerns HT-29. Put plainly: Cytotoxicity against human HT-29 cells by MTT assay. Type of test: functional, cell-based. In a few lines:
as §1

For a further test, the system named is A549. Put plainly: Cytotoxicity against human A549 cells by MTT assay. It counts as functional, cell-based. Summed up: as §1
For another test, the system named is Bel-7402. Put plainly: Cytotoxicity against human Bel7402 cells by MTT assay. Type of test: functional, cell-based. Summed up:
as §1

The test system of test [2] is HT-29. Put plainly: Decrease in topoisomerase 1 expression in human HT-29 cells at 20 uM after 24 hrs relative to control. Type of test: functional, cell-based. In a few lines:
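TOPO I protein level in HT-29 cells was probed after 24 h incubation by the common protocols with a commercial TOPO I antibody. Levels were compared with a control group.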

In test [3] the test system is HT-29. Put plainly: Cell cycle arrest in human HT-29 cells assessed as accumulation of Sub-G1 phase at 20 uM after 24 hrs by flow cytometry relative to control. Type of test: functional. In a few lines: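 HT-29 cells were exposed for 24 h. Apoptosis was scored by flow cytometry as the percentage of cells in the Sub-G1 phase, compared against an untreated control group.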
On the technique in general: In flow cytometry, cells or beads pass a laser one at a time.

Test [4] addresses T1, DNA topoisomerase 1 (Homo sapiens) (UniProt P11387).
T1 sequence (whole entry): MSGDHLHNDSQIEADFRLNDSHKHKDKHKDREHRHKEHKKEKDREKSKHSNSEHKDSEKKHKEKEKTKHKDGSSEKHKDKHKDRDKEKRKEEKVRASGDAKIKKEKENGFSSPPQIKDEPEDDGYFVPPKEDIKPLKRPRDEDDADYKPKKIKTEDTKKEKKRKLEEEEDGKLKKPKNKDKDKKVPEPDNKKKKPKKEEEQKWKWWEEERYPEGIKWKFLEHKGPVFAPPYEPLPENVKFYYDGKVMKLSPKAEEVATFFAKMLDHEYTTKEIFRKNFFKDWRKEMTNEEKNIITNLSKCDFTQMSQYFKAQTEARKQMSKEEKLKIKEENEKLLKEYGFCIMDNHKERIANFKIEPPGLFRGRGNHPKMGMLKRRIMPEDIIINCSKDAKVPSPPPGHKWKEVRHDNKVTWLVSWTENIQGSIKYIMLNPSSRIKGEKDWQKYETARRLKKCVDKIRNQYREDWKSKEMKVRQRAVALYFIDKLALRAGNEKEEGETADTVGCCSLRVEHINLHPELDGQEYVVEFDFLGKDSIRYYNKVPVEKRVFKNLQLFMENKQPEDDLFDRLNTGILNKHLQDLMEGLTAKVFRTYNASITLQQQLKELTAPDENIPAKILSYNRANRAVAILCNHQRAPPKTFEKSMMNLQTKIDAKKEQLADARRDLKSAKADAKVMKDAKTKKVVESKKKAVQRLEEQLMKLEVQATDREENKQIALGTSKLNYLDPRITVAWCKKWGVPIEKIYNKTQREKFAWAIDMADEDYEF
Put plainly: Inhibition of topoisomerase 1 assessed as conversion of supercoiled DNA to open circular DNA at 100 uM. Summed up:
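A commercial TOPO I drug screening kit was used with a supercoiled plasmid DNA substrate. Activity was read as conversion of supercoiled DNA (Form I) to open circular DNA, with camptothecin as reference inhibitor.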

From ChEMBL document CHEMBL1154523, “Design and synthesis of N-methylmaleimide indolocarbazole bearing modified 2-acetamino acid moieties as Topoisomerase I inhibitors” (Bioorg Med Chem Lett, 2009) come the findings set out here.

Active and inactive are the calls of the source. The calls are words filed in the database; no cut-off is given here.

In the case of `COC(=O)C(CC(C)C)NC(=O)Cn1c2ccccc2c2c3c(c4c5ccccc5[nH]c4c21)C(=O)N(C)C3=O` (configuration not stated), the concentration for half-maximal inhibition (IC50) with HCT-8, with MCF7, with HT-29 [1], in the test with A549 and in the test on Bel-7402 was over 10 µM throughout.

For the compound `COC(=O)C(Cc1ccccc1)NC(=O)Cn1c2ccccc2c2c3c(c4c5ccccc5[nH]c4c21)C(=O)N(C)C3=O` (configuration not stated), the half-maximal inhibitory concentration (IC50) with HCT-8, in the test with MCF7, with HT-29 [1], in the test with A549 and in the test with Bel-7402 was over 10 µM in each case.

As for `CC(C)CC(NC(=O)Cn1c2ccccc2c2c3c(c4c5ccccc5[nH]c4c21)C(=O)N(C)C3=O)C(=O)N1CCN(C)CC1` (configuration not stated), the IC50 with HCT-8 is over 10 µM; with MCF7, 1.94 µM; with HT-29 [1] it was 1.26 µM; with A549 it was 1.84 µM; in the test with Bel-7402, 2.23 µM. In addition, the result (with HT-29 [2]; in test [4]) was Active. Moreover, the Activity with HT-29 [3] was determined as 14.33%.

As to `CC(NC(=O)Cn1c2ccccc2c2c3c(c4c5ccccc5[nH]c4c21)C(=O)N(C)C3=O)C(=O)N1CCOCC1` (configuration not stated), the IC50 with HCT-8, with MCF7, with HT-29 [1], with A549 and in the test with Bel-7402 was over 10 µM throughout.

As to `CN1C(=O)c2c(c3c4ccccc4n([C@@H]4O[C@H](CO)[C@@H](O)[C@H](O)[C@H]4O)c3c3[nH]c4ccccc4c23)C1=O`, the half-maximal inhibitory concentration (IC50) was over 10 µM in the test with HCT-8; over 10 µM in the test on MCF7; 7.44 µM with HT-29 [1]; over 10 µM in the test on A549; 6.68 µM with Bel-7402.

With `CC(C)C(NC(=O)Cn1c2ccccc2c2c3c(c4c5ccccc5[nH]c4c21)C(=O)N(C)C3=O)C(=O)N1CCOCC1` (configuration not stated), the half-inhibitory concentration (IC50) in the test with HCT-8 is over 10 µM; with MCF7, over 10 µM; with HT-29 [1], 2.66 µM; in the test on A549, 5.11 µM; in the test with Bel-7402, over 10 µM. Further, the outcome (in the test on HT-29 [2]; in test [4]) was Active. In the test with HT-29 [3], the Activity is reported as 2.49%.

As for `CCN1CCN(C(=O)C(CC(C)C)NC(=O)Cn2c3ccccc3c3c4c(c5c6ccccc6[nH]c5c32)C(=O)N(C)C4=O)CC1` (configuration not stated), the half-maximal inhibitory concentration (IC50) was over 10 µM in the test with HCT-8; 2.44 µM in the test on MCF7; 3.48 µM in the test with HT-29 [1]; 7.94 µM in the test on A549; over 10 µM in the test with Bel-7402. For the same compound, the outcome (with HT-29 [2]; in test [4]) was Active. Also, the Activity in the test on HT-29 [3] is recorded as 8.86%.

For the compound `COC(=O)CNC(=O)Cn1c2ccccc2c2c3c(c4c5ccccc5[nH]c4c21)C(=O)N(C)C3=O`, the IC50 was over 10 µM in the test with HCT-8; 2.23 µM with MCF7; 2.88 µM with HT-29 [1]; 2.13 µM in the test with A549; over 10 µM in the test with Bel-7402.

Regarding `CC(C)C(NC(=O)Cn1c2ccccc2c2c3c(c4c5ccccc5[nH]c4c21)C(=O)N(C)C3=O)C(=O)O` (configuration not stated), the 50% inhibitory concentration (IC50) in the test on HCT-8, with MCF7, in the test with HT-29 [1], with A549 and in the test with Bel-7402 was over 10 µM in each case.

Turning to `CC(C)CC(NC(=O)Cn1c2ccccc2c2c3c(c4c5ccccc5[nH]c4c21)C(=O)N(C)C3=O)C(=O)O` (configuration not stated), the IC50 in the test with HCT-8, in the test with MCF7, with HT-29 [1], in the test with A549 and in the test on Bel-7402 was over 10 µM in each case.

On to `CCN1CCN(C(=O)C(Cc2ccccc2)NC(=O)Cn2c3ccccc3c3c4c(c5c6ccccc6[nH]c5c32)C(=O)N(C)C4=O)CC1` (configuration not stated), for which the 50% inhibitory concentration (IC50) in the test with HCT-8 was 1.09 µM; in the test on MCF7, 1.91 µM; in the test on HT-29 [1], 2.88 µM; in the test on A549, 1.86 µM; with Bel-7402 it was 1.91 µM. For the same compound, the outcome (with HT-29 [2]; in test [4]) was Active. The Activity in the test on HT-29 [3] is 10.3%.

In the case of `CN1C(=O)c2c(c3c4ccccc4n(CC(=O)NC(Cc4ccccc4)C(=O)O)c3c3[nH]c4ccccc4c23)C1=O` (configuration not stated), the IC50 in the test with HCT-8, in the test with MCF7, with HT-29 [1], with A549 and in the test on Bel-7402 was over 10 µM in each case.

As for `COC(=O)C(NC(=O)Cn1c2ccccc2c2c3c(c4c5ccccc5[nH]c4c21)C(=O)N(C)C3=O)C(C)C` (configuration not stated), the IC50 in the test on HCT-8, in the test with MCF7, in the test on HT-29 [1], with A549 and in the test on Bel-7402 was over 10 µM throughout.

Regarding `CC(NC(=O)Cn1c2ccccc2c2c3c(c4c5ccccc5[nH]c4c21)C(=O)N(C)C3=O)C(=O)O` (configuration not stated), the 50% inhibitory concentration (IC50) in the test with HCT-8, in the test on MCF7, in the test with HT-29 [1], with A549 and in the test on Bel-7402 was over 10 µM in each case.

Turning to `COC(=O)C(C)NC(=O)Cn1c2ccccc2c2c3c(c4c5ccccc5[nH]c4c21)C(=O)N(C)C3=O` (configuration not stated), the IC50 in the test on HCT-8, with MCF7, in the test on HT-29 [1], in the test with A549 and in the test with Bel-7402 was over 10 µM throughout.

Turning to `CN1C(=O)c2c(c3c4ccccc4n(CC(=O)NCC(=O)O)c3c3[nH]c4ccccc4c23)C1=O`, the IC50 with HCT-8, in the test with MCF7, in the test on HT-29 [1], with A549 and in the test with Bel-7402 was over 10 µM each time.

A word on the IC50: it is the concentration needed to halve the response being measured.
